Measured values pooled from the literature.

Cc1cccc(F)c1NC(=N)CC(O)c1cc2c(F)cc(F)cc2c2cc(C(F)(F)F)ccc12 (stereo not drawn)  IC50 (Plasmodium falciparum; parasite growth, ELISA; 3D7; 72 h, blood stage): 13.2 nM
CC(=O)N[C@H]1[C@@H](O[C@@H]2O[C@H](C[C@@H](O)[C@H]3O[C@@H](n4ccc(=O)[nH]c4=O)[C@H](O)[C@@H]3O)[C@H](O)[C@H](O)[C@H]2NC(=O)/C=C/CCCCCCCCCC(C)C)O[C@H](CO)[C@@H](O)[C@@H]1O  IC50 (MDA-MB-453; cell growth or viability, WST-1): 160 nM
CCN1CCN(Cc2ccc(Nc3nc4ccc(Oc5ccnc(NC(=O)C6CCN(C)CC6)c5)cc4n3C)cc2C(F)(F)F)CC1  EC50 (Plasmodium falciparum; parasite growth, SYBR Green; DD2; blood stage): 116 nM
C[C@@H]1CC[C@H]2[C@@H](C)C(=O)O[C@@H]3O[C@@]4(C)CC[C@@H]1[C@]32OO4  IC50 (Plasmodium falciparum; parasite growth; K1; drug-resistant strain, blood stage): 0.6 nM
N=C(CC(O)c1cc2c(F)cc(F)cc2c2cc(C(F)(F)F)ccc12)Nc1cccc(F)c1 (stereo not drawn)  IC50 (Plasmodium falciparum; parasite growth, ELISA; 3D7; 72 h, blood stage): 2.1 nM
CC(C)C[C@H](NC(=O)[C@H](CC(C)C)NC(=O)[C@H](CCCCN)NC(=O)[C@H](CCCCN)NC(=O)[C@H](CC(C)C)NC(=O)[C@H](CC(C)C)NC(=O)[C@H](CCCCN)NC(=O)[C@H](CCCCN)NC(=O)[C@H](CC(C)C)NC(=O)[C@H](CC(C)C)NC(=O)[C@H](CCCCN)NC(=O)[C@H](CCCCN)NC(=O)[C@H](CC(C)C)NC(=O)[C@@H](N)CCC(=O)O)C(N)=O  IC50 (HCCC9810; cell growth or viability, CCK-8): 8870 nM
N#Cc1ccc(NC(=N)CC(O)c2cc3c(F)cc(F)cc3c3cc(C(F)(F)F)ccc23)cc1 (stereo not drawn)  IC50 (Plasmodium falciparum; parasite growth, ELISA; 3D7; 72 h, blood stage): 24.7 nM
COc1ccc2cc1Oc1ccc(cc1)C[C@H]1c3c(cc4c(c3Oc3cc5c(cc3OC)CCN(C)[C@@H]5C2)OCO4)CCN1C  IC50 (Plasmodium falciparum; parasite growth; K1; drug-resistant strain, blood stage): 91.4 nM
N=C(CC(O)c1cc2c(F)cc(F)cc2c2cc(C(F)(F)F)ccc12)NC1CC(F)(F)C1 (stereo not drawn)  IC50 (Plasmodium falciparum; parasite growth, ELISA; 3D7; 72 h, blood stage): 80.2 nM
Cc1ccc(N(CC2=NCCN2)c2cccc(O)c2)cc1  IC50 (Plasmodium falciparum; parasite growth; K1; drug-resistant strain, blood stage): 189000 nM
CC(C)C[C@H](NC(=O)[C@H](CC(C)C)NC(=O)[C@H](CCCCN)NC(=O)[C@H](CCCCN)NC(=O)[C@H](CCC(=O)O)NC(=O)[C@H](CC(C)C)NC(=O)[C@H](CCCCN)NC(=O)[C@H](CCCCN)NC(=O)[C@H](CC(C)C)NC(=O)[C@H](CC(C)C)NC(=O)[C@H](CCCCN)NC(=O)[C@H](CCCCN)NC(=O)[C@H](CC(C)C)NC(=O)[C@@H](N)CC(C)C)C(N)=O  IC50 (HCCC9810; cell growth or viability, CCK-8): 8320 nM
CO[C@H]1/C=C/O[C@@]2(C)Oc3c(C)c(O)c4c(O)c(c(/C=N/N5CCN(C6CCCC6)CC5)c(O)c4c3C2=O)NC(=O)/C(C)=C\C=C\[C@H](C)[C@H](O)[C@@H](C)[C@@H](O)[C@@H](C)[C@H](OC(C)=O)[C@@H]1C  IC50 (Plasmodium falciparum; parasite growth; DD2; drug-resistant strain, blood stage): 1980 nM
CC(C)C[C@H](NC(=O)[C@H](CC(C)C)NC(=O)[C@H](CCCCN)NC(=O)[C@H](CCCCN)NC(=O)[C@H](CC(C)C)NC(=O)[C@H](CC(C)C)NC(=O)[C@H](CCCCN)NC(=O)[C@H](CCCCN)NC(=O)[C@H](CCC(=O)O)NC(=O)[C@H](CC(C)C)NC(=O)[C@H](CCCCN)NC(=O)[C@H](CCCCN)NC(=O)[C@H](CC(C)C)NC(=O)[C@@H](N)CC(C)C)C(N)=O  IC50 (HCCC9810; cell growth or viability, CCK-8): 325000 nM
CCN(CC)CCOc1ccc2c(c1)C(=O)c1cc(OCCN(CC)CC)ccc1-2  IC50 (Plasmodium falciparum; parasite growth; K1; drug-resistant strain, blood stage): 500 nM
N.N.[Cl][Pt][Cl]  IC50 (RS4-11; cell growth or viability, ATP luminescence; 72 h): 610 nM
